Experimental findings from PMC4135234 (Combinatorial chemistry & high throughput screening, 2014) are described below.

Data set [1] concerns MSI. Put plainly: FP MSI RNA binding assay, statement does not separate MSI1 and MSI2. Details: species or system human. To be noted: 10 μM.
The target of data set [2] is T1, LIN28A (Homo sapiens, UniProt Q9H9Z2).
T1 sequence (Q9H9Z2 1-209): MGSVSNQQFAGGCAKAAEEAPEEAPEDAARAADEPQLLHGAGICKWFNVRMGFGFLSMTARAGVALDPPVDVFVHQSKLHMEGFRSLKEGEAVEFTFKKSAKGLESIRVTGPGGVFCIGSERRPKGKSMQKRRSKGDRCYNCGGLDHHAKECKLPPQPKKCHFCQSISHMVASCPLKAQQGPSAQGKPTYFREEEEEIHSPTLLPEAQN
The experiment in a line: SYBR-based RNA EMSA, ssRNA oligo binding to GST-LIN28A. To be noted: 200 pmols ssRNA oligo, 500 to 2500 ng GST-protein; symbols not defined. On the technique in general: In EMSA bound probe runs differently from free probe, usually more slowly.

Data set [3] deals with T2, MSI2 (Homo sapiens, UniProt Q96DH6). Put plainly: SYBR-based RNA EMSA, ssRNA oligo binding to GST-MSI2. To be noted: 200 pmols ssRNA oligo, 500 to 2500 ng GST-protein; symbols not defined.
For data set [4], the target named is T3, MSI1 (Homo sapiens, UniProt O43347). The experiment in a line: SYBR-based RNA EMSA, ssRNA oligo binding to GST-MSI1. To be noted: 200 pmols ssRNA oligo, 500 to 2500 ng GST-protein; symbols not defined.
Data set [5] has as its target T1, LIN28A. Put plainly: Orthogonal SYBR-based EMSA, inhibition of RNA binding to LIN28A. To be noted: 1 mM (LC), MSI Oligo #2 200 pmols, 1000 ng protein. A digest of the protocol:
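GST-LIN28A (1000 ng, E. coli-expressed) pre-incubated 30 min at room temperature in EMSA buffer with 1% DMSO, 10 μM test compound or 1 mM oleic acid. Then 200 pmols 15-nt ssRNA MSI Oligo #2 added for 30 min more (20 μL). Native 10% polyacrylamide TBE gel in chilled 0.5X TBE at 4°C, 100V, 2–2.5 h. 2X SYBR Safe stain, imaged. At least two repeats.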

The target of data set [6] is T2, MSI2. Put plainly: Orthogonal SYBR-based EMSA, inhibition of RNA binding to MSI2. To be noted: 1 mM (LC), MSI Oligo #2 200 pmols, 1000 ng protein.
Data set [7] deals with T3, MSI1. Put plainly: Orthogonal SYBR-based EMSA, inhibition of RNA binding to MSI1. To be noted: 1 mM (LC), MSI Oligo #2 200 pmols, 1000 ng protein.
For data set [8], the target named is T2, MSI2. The experiment in a line: FP probe displacement, 1536-well, MSI2. In kind it is binding. An outline of the steps: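 Displacement of 10 nM Cy3-C9-r(GUAGUAGU) probe from 1 μM GST-MSI2 was run as a dose response in 1536-well format, with FP read using Cy3 filters. IC50 for displacement came from two independent experiments, each performed in triplicate.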

T2 sequence (Q96DH6 whole entry): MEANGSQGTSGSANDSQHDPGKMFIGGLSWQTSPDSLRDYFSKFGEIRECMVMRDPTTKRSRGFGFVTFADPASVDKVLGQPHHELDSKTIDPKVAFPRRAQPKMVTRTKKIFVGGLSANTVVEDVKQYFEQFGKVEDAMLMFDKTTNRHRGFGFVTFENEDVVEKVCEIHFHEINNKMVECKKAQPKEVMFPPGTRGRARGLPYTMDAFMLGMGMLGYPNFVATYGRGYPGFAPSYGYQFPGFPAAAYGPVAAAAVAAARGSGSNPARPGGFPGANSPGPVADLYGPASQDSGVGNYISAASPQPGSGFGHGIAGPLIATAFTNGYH
T3 sequence (O43347 whole entry): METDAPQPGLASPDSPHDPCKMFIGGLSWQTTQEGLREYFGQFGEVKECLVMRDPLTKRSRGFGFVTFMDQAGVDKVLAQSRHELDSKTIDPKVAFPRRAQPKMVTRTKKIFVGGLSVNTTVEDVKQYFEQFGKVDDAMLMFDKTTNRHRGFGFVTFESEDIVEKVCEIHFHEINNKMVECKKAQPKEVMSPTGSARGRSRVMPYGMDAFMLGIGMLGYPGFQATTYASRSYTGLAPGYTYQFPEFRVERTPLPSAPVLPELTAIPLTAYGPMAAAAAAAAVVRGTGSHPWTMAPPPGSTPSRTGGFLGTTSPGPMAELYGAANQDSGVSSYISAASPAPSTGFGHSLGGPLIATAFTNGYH

As for `CC(=O)[C@]1(O)Cc2c(O)c3c(c(O)c2[C@@H](O[C@H]2C[C@H](N)[C@H](O)[C@H](C)O2)C1)C(=O)c1ccccc1C3=O` [idarubicin, reference compound], in data set [1], the “MSI inhibition activity in FP pilot screen, in words” value (“MSI inhibition activity” below) is given as “inhibiting MSI binding activity”.

“ssRNA Oligo #8: non-specific ssRNA oligo AGGGAUCGAAAAUUG, 15 nt, no binding motif (RNA, backbone not given here)”: the “Binding affinity(EMSA) LIN28A” value in data set [2] was “high affinity”.

For the compound “MSI Oligo #4: ssRNA oligo GUAGUAGUAGUAGUA, 15 nt, 4 MSI binding motifs (RNA, backbone not given here)”, in data set [3], the “Binding affinity(EMSA) MSI2” value is given as “highest affinity”. The “Binding affinity(EMSA) MSI1” value in data set [4] is listed as “highest affinity”. The “Binding affinity(EMSA) LIN28A” value in data set [2] was “highest affinity”.

As to `COc1cccc2c1C(=O)c1c(O)c3c(c(O)c1C2=O)C[C@@](O)(C(=O)CO)C[C@@H]3O[C@H]1C[C@H](N)[C@H](O)[C@H](C)O1` [doxorubicin, reference compound], the “MSI inhibition activity” value in data set [1] was “inhibiting MSI binding activity”.

As for `CC[C@@]1(O)C[C@H](O)c2c(cc3c(c2O)C(=O)c2c(O)ccc(O)c2C3=O)[C@H]1C(=O)OC` [rutilantinone], in data set [1], the “MSI inhibition activity” value is listed as “inhibiting MSI binding activity”.

Turning to `COc1cccc2c1C(=O)c1c(O)c3c(c(O)c1C2=O)C[C@@](O)(C(C)=O)C[C@@H]3O[C@H]1C[C@H](N)[C@H](O)[C@H](C)O1` [daunorubicin, reference compound], the “MSI inhibition activity” value in data set [1] is recorded as “inhibiting MSI binding activity”.

Consider `CCCCCCCC/C=C\CCCCCCCC(=O)O` [oleic acid, reference compound], for which the “% inhibition of RNA binding to LIN28A (EMSA)” value in data set [5] is recorded as over 80%. Further, the “% inhibition of RNA binding to MSI2 (EMSA)” value in data set [6] is over 80%. Further, the “% inhibition of RNA binding to MSI1 (EMSA)” value in data set [7] is over 80%. The IC50 in data set [8] was found to be 29 ± 1.7 µM.

Consider `CC[C@@]1(O)C[C@H](O[C@H]2C[C@H](N(C)C)[C@H](O)[C@H](C)O2)c2c(cc3c(c2O)C(=O)c2c(O)cccc2C3=O)[C@H]1C(=O)OC` [aklavine], for which the “MSI inhibition activity” value in data set [1] is given as “inhibiting MSI binding activity”.

As usually defined, the IC50 is the concentration at which inhibition is half-maximal. Low values mean inhibition by little substance, high ones a need for much substance.
